Assay outcomes from PubChem.
N-glyco inh: blocks N-linked glycosylation in D54 reporter cells; reporter increase, % at 12.5 µM; D54 ERlucT glycosylation luciferase reporter, 24 h; percent of 100 nM tunicamycin response; actives 0.23% (n = 360,000); AID 588692;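 active = mean luciferase reporter signal, scaled so untreated is 0 and the glycosylation-blocking control 100, at or above a set limit in every replicate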;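 also: luciferase carries N-glycosylation sites so blocking glycosylation raises the light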
FN deposition inh: fibronectin deposition inhibition. AH1F fibroblasts, Alexa488-fibronectin deposition fluorescence, overnight. inhibition, % at 12.6 µM. actives 0.086% (n = 350,000). AID 743247;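 active = mean inhibition across replicates of 30% or more, regardless of how many single replicates reach that level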
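test system = AH1F fibroblasts assembling fluorescent fibronectin matrix | quantity = 10000 AH1F cells per well | buffer or medium = DMEM plus 2% serum, read in PBS | doses = single dose, pinned | incubation = 1 h cell attachment, overnight exposure to compound and label | detection = fluorescence at 485 nm excitation, 525 nm emission | read-out basis = inhibition from reduced deposited-fibronectin fluorescence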
MLL AF4-AF9 inh: blocks AF4 peptide binding to human AF9; inhibition, % at 10 µM; P42568; AlphaScreen, biotin-AF4 peptide binding to FLAG-AF9; actives 0.47% (n = 350,000); AID 651704;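 active = every replicate reaching a set inhibition limit, whatever the replicate mean, cut at about 25% in these data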
NSD2 HMT inh: inhibitors of human histone methyltransferase NSD2; O96028; NSD2 peptide methylation, AlphaScreen, 120 min; inhibition, % at 12.5 µM; actives 0.54% (n = 310,000); AID 743445; in the data active = inhibition above about 50%
RAD52 inh: RAD52 (human) annealing inhibition. recombinant RAD52 DNA annealing, FRET fluorescence. inhibition, % at 18.7 µM. actives 0.46% (n = 360,000). AID 651710;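 active = every replicate showing at least 50% inhibition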
RAD54 branch: inhibitors of human RAD54 branch migration. Q92698. RAD54 Holliday junction branch migration, FAM/BHQ fluorescence. inhibition, % at 10.4 µM. actives 0.14% (n = 360,000);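 active = mean normalized replicate activity at least 40 and at least half of replicates scoring 40 or more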;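 also: inhibitors cause a drop in the FAM fluorescence signal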
Target sequence (Q92698 whole entry, looked up): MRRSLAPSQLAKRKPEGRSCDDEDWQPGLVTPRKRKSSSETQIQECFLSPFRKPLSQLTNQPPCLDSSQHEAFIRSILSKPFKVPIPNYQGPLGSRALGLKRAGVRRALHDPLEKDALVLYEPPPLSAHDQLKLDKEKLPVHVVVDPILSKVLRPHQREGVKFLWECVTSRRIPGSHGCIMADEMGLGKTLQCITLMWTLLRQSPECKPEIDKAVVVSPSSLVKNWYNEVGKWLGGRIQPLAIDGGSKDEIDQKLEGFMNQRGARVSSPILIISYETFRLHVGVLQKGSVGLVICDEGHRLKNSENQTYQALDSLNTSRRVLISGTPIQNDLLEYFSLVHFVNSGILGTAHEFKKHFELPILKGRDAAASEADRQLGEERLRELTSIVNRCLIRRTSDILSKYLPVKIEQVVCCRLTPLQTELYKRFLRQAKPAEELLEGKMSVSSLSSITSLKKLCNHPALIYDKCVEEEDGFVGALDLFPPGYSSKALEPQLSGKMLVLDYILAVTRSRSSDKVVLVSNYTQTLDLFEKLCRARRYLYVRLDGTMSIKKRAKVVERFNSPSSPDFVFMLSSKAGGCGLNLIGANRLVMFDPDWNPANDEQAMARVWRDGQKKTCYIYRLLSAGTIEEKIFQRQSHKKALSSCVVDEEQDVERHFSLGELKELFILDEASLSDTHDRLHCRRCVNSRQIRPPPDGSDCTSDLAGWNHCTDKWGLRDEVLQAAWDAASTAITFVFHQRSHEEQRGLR
Large screens that a line does not name were inactive; ! = repeats disagree. A selection: hits, their analogues and other compounds. The true share with any hit is near 1.2%.

O=C(Nc1cccc(F)c1)N1C[C@@H]2N[C@H](C1)C2c1ccc(-c2cncnc2)cc1 (some centres undefined)	none (no result: N-glyco inh, MLL AF4-AF9 inh, NSD2 HMT inh, RAD52 inh, RAD54 branch)
CCN1CCCC(NC(=O)c2scc3c2CCCC3)C1 (centres undefined)	MLL AF4-AF9 inh 47 (no result: NSD2 HMT inh)
CCCN(C)C[C@@H]1Oc2ncc(C#Cc3ccccc3OC)cc2C(=O)N([C@H](C)CO)C[C@@H]1C	RAD52 inh 57 (no result: N-glyco inh, FN deposition inh, NSD2 HMT inh)
O=C(C1CC1)N1CC(=O)N2[C@H](CO)[C@H](c3ccc(C#Cc4cccc(F)c4)cc3)[C@@H]2C1	none (no result: N-glyco inh, NSD2 HMT inh, RAD54 branch)
CNC[C@H]1OCCCC[C@H](C)Oc2ccc(NS(=O)(=O)c3ccc(OC)cc3)cc2C(=O)N([C@@H](C)CO)C[C@H]1C	none (no result: N-glyco inh, FN deposition inh, NSD2 HMT inh)
O=S(=O)(c1ccccc1F)N1[C@@H]2CNC[C@H]1C2c1ccc(/C=C/c2ccccc2)cc1 (some centres undefined)	RAD52 inh 52! (no result: N-glyco inh, NSD2 HMT inh, RAD54 branch)
C#CC[N+](C)(C)CCCCCCCCC	N-glyco inh 29.9 (no result: RAD54 branch)
CCC(CN(C)C)Oc1cc(NCc2ccccc2)c2ncn(C(C)C)c2c1 (centres undefined)	RAD54 branch 70 (no result: FN deposition inh, MLL AF4-AF9 inh, NSD2 HMT inh, RAD52 inh)
O=C(OCc1ccc(Br)cc1)c1cccnc1Cl	none
O=C(NCc1ccc(F)cc1)C1CCCN1S(=O)(=O)c1ccc(F)cc1 (centres undefined)	none
COc1ccc(Cl)cc1C(=O)NNC(=O)c1cccc(S(=O)(=O)N(C)C)c1	FN deposition inh 31 (no result: MLL AF4-AF9 inh, RAD52 inh, RAD54 branch)
COc1ccc(NC(=O)Nc2ccc3c(c2)C(=O)N([C@H](C)CO)C[C@@H](C)[C@H](CN(C)CC2CC2)OCCCC[C@@H](C)O3)cc1	MLL AF4-AF9 inh 28 (no result: N-glyco inh, NSD2 HMT inh)
CCCNC(=O)C1(C)CCN(C(=O)c2cccc(C#N)c2)C1 (centres undefined)	MLL AF4-AF9 inh 28
COc1cccc(NC(=O)Nc2ccc3c(c2)C(=O)N(C)C[C@@H](OC)[C@@H](C)CN(C)[C@@H](C)CO3)c1	RAD52 inh 88 (no result: N-glyco inh, FN deposition inh, NSD2 HMT inh)
Cc1ccc(C(=O)OCC(=O)NC(C)c2ccccc2)s1 (centres undefined)	none
O=S(=O)(c1ccccc1F)N1C[C@@H]2N[C@H](C1)C2c1ccc(/C=C/c2ccccc2)cc1 (some centres undefined)	RAD52 inh 74! (no result: N-glyco inh, NSD2 HMT inh, RAD54 branch)
CC(=O)c1cccc(Nc2cc(C)nc3c(C)cc(C)cc23)c1	N-glyco inh 67 (no result: MLL AF4-AF9 inh, RAD52 inh, RAD54 branch)
O=S(=O)(c1ccc(-c2ccccc2)cc1)N1CCN(Cc2cccc(OCCO)c2)CC1	none (no result: N-glyco inh, FN deposition inh, NSD2 HMT inh, RAD54 branch)
Cc1nc2nc(C)n(CCN3CCOCC3)c(=O)c2c(-c2cccc([N+](=O)[O-])c2)c1C(=O)CCCCCCCCCCN1CCC(c2ccccc2)(c2ccccc2)CC1	RAD52 inh 97 (no result: RAD54 branch)
Cc1ccccc1NC1C=CS(=O)(=O)C1 (centres undefined)	none (no result: FN deposition inh, MLL AF4-AF9 inh, RAD52 inh)
S=C(Nc1ccc(Cl)cc1)c1nc2ccccc2[nH]1	none (no result: MLL AF4-AF9 inh, RAD52 inh)
CCOc1cc(N2CCOCC2)c(OCC)cc1NC(=O)c1[nH]c(C)c(C(C)=O)c1C	N-glyco inh 29
COc1ccc2c3c(n(C)c2c1)[C@H](CO)N(C(=O)C1CCCC1)CC31CCN(Cc2cccc(F)c2)CC1	MLL AF4-AF9 inh 26 (no result: N-glyco inh, FN deposition inh, NSD2 HMT inh, RAD54 branch)
COc1ccc(CN(C)C[C@@H]2OCCCC[C@H](C)Oc3ccc(NC(=O)Nc4ccccc4)cc3C(=O)N([C@H](C)CO)C[C@H]2C)cc1	none (no result: N-glyco inh, MLL AF4-AF9 inh, NSD2 HMT inh, RAD52 inh)
COc1ccc2c3c(n(C)c2c1)[C@H](CO)N(C(=O)Nc1ccc(F)cc1)CC31CCN(C(=O)NC2CCCC2)CC1	none (no result: N-glyco inh, FN deposition inh, NSD2 HMT inh, RAD54 branch)
C/C=C/c1ccc(C2[C@@H]3CN(Cc4ccc5c(c4)OCO5)C[C@H]2N3)cc1 (some centres undefined)	RAD52 inh 61! (no result: N-glyco inh, NSD2 HMT inh, RAD54 branch)
O=C(C[C@H]1C[C@@H]2c3cc(NC(=O)CC4CC4)ccc3O[C@@H]2[C@H](CO)O1)NCc1cccc(F)c1	none (no result: N-glyco inh, NSD2 HMT inh)
